Assay results as given in ChEMBL document CHEMBL4715736, “Identification of anticancer agents based on the thieno[2,3-b]pyridine and 1H-pyrazole molecular scaffolds” (2016).

How the values were obtained:
Type in all cases: functional
T47D [1] = assay: Growth inhibition of human T47D cells assessed as cell growth at 0.01 uM incubated for 48 hrs by sulforhodamine B assay relative to control; conditions: read-out: Activity
SF-539 = assay: Growth inhibition of human SF-539 cells assessed as cell growth at 1 uM incubated for 48 hrs by sulforhodamine B assay relative to control; conditions: read-out: Activity
SK-MEL-28 [2] = assay: Growth inhibition of human SK-MEL-28 cells assessed as cell growth at 0.01 uM incubated for 48 hrs by sulforhodamine B assay relative to control; conditions: read-out: Activity
NCI-H322M = assay: Growth inhibition of human NCI-H322M cells incubated for 48 hrs by sulforhodamine B assay; conditions: for CC50: read-out: LC50 (the source's name)
Method in brief: (§1)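 NCI60 panel at the NCI Developmental Therapeutics Program. Only compounds active in the 10 µM screen went to dose-response testing. GI50, the concentration giving 50% of maximal inhibition of proliferation, and TGI, the concentration giving total growth inhibition, were derived from the dose-response curves.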

SF-268 = assay: Growth inhibition of human SF-268 cells assessed as cell growth at 0.1 uM incubated for 48 hrs by sulforhodamine B assay relative to control; conditions: read-out: Activity
SN12C = assay: Growth inhibition of human SN12C cells incubated for 48 hrs by sulforhodamine B assay; conditions: for CC50: read-out: LC50 (the source's name)
Method in brief: (§2)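 NCI DTP 60-line human tumour panel. Dose-response curves were run only for ligands active in the initial 10 µM screen. GI50 (concentration giving 50% of maximal inhibition of proliferation) and TGI (concentration giving total growth inhibition) were derived from these curves.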

DU-145 [3] = assay: Growth inhibition of human DU-145 cells incubated for 48 hrs by sulforhodamine B assay; conditions: for CC50: read-out: LC50 (the source's name)
Method in brief: (§3)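 NCI Developmental Therapeutics Program NCI60 panel. Compounds that were active in the 10 µM one-dose screen went on to dose–response testing. Growth at each concentration is expressed relative to untreated control (100%). GI50 (concentration giving 50% of maximal inhibition of proliferation) and TGI (concentration giving total growth inhibition) were derived from the curves.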

OVCAR-8 [4] = assay: Growth inhibition of human OVCAR-8 cells incubated for 48 hrs by sulforhodamine B assay; conditions: for CC50: read-out: LC50 (the source's name); method in brief: as §2
IGROV-1 [5] = assay: Growth inhibition of human IGROV-1 cells incubated for 48 hrs by sulforhodamine B assay; method in brief: as §1
Malme-3M [6] = assay: Growth inhibition of human Malme-3M cells assessed as cell growth at 1 uM incubated for 48 hrs by sulforhodamine B assay relative to control; conditions: read-out: Activity
BT-549 = assay: Growth inhibition of human BT-549 cells assessed as cell growth at 1 uM incubated for 48 hrs by sulforhodamine B assay relative to control; conditions: read-out: Activity
NCI/ADR-RES = assay: Growth inhibition of human NCI/ADR-RES cells assessed as cell growth at 1 uM incubated for 48 hrs by sulforhodamine B assay relative to control; conditions: read-out: Activity
Malme-3M [7] = assay: Growth inhibition of human Malme-3M cells assessed as cell growth at 0.1 uM incubated for 48 hrs by sulforhodamine B assay relative to control; conditions: read-out: Activity
HT-29 = assay: Growth inhibition of human HT-29 cells assessed as cell growth at 100 uM incubated for 48 hrs by sulforhodamine B assay relative to control; conditions: read-out: Activity
NCI-H226 = assay: Growth inhibition of human NCI-H226 cells incubated for 48 hrs by sulforhodamine B assay; conditions: for CC50: read-out: LC50 (the source's name); method in brief: as §1
HOP-92 = assay: Growth inhibition of human HOP-92 cells assessed as cell growth at 0.1 uM incubated for 48 hrs by sulforhodamine B assay relative to control; conditions: read-out: Activity
MDA-MB-435 [8] = assay: Growth inhibition of human MDA-MB-435 cells assessed as cell growth at 0.1 uM incubated for 48 hrs by sulforhodamine B assay relative to control; conditions: read-out: Activity
DU-145 [9] = assay: Growth inhibition of human DU-145 cells assessed as cell growth at 0.01 uM incubated for 48 hrs by sulforhodamine B assay relative to control; conditions: read-out: Activity; method in brief: as §3
RPMI-8226 = assay: Growth inhibition of human RPMI-8226 cells incubated for 48 hrs by sulforhodamine B assay; method in brief: as §2
SF-295 = assay: Growth inhibition of human SF-295 cells assessed as cell growth at 0.01 uM incubated for 48 hrs by sulforhodamine B assay relative to control; conditions: read-out: Activity
T47D [10] = assay: Growth inhibition of human T47D cells assessed as cell growth at 100 uM incubated for 48 hrs by sulforhodamine B assay relative to control; conditions: read-out: Activity
MDA-MB-468 = assay: Growth inhibition of human MDA-MB-468 cells incubated for 48 hrs by sulforhodamine B assay; conditions: for CC50: read-out: LC50 (the source's name); method in brief: as §1
MDA-MB-231 [11] = assay: Growth inhibition of human MDA-MB-231 cells assessed as cell growth at 100 uM incubated for 48 hrs by sulforhodamine B assay relative to control; conditions: read-out: Activity
MOLT-4 = assay: Growth inhibition of human MOLT-4 cells assessed as cell growth at 1 uM incubated for 48 hrs by sulforhodamine B assay relative to control; conditions: read-out: Activity
OVCAR-8 [12] = assay: Growth inhibition of human OVCAR-8 cells assessed as cell growth at 0.01 uM incubated for 48 hrs by sulforhodamine B assay relative to control; conditions: read-out: Activity
T47D [13] = assay: Growth inhibition of human T47D cells assessed as cell growth at 1 uM incubated for 48 hrs by sulforhodamine B assay relative to control; conditions: read-out: Activity
LOX IMVI = assay: Growth inhibition of human LOX IMVI cells assessed as cell growth at 1 uM incubated for 48 hrs by sulforhodamine B assay relative to control; conditions: read-out: Activity
SK-MEL-28 [14] = assay: Growth inhibition of human SK-MEL-28 cells assessed as cell growth at 100 uM incubated for 48 hrs by sulforhodamine B assay relative to control; conditions: read-out: Activity
MDA-MB-231 [15] = assay: Growth inhibition of human MDA-MB-231 cells assessed as cell growth at 0.01 uM incubated for 48 hrs by sulforhodamine B assay relative to control; conditions: read-out: Activity
CCRF-CEM = assay: Growth inhibition of human CCRF-CEM cells assessed as cell growth at 0.1 uM incubated for 48 hrs by sulforhodamine B assay relative to control; conditions: read-out: Activity; method in brief: as §3
IGROV-1 [16] = assay: Growth inhibition of human IGROV-1 cells assessed as cell growth at 100 uM incubated for 48 hrs by sulforhodamine B assay relative to control; conditions: read-out: Activity
SK-OV-3 = assay: Growth inhibition of human SK-OV-3 cells incubated for 48 hrs by sulforhodamine B assay; conditions: for CC50: read-out: LC50 (the source's name); method in brief: as §2
MDA-MB-435 [17] = assay: Growth inhibition of human MDA-MB-435 cells assessed as cell growth at 0.01 uM incubated for 48 hrs by sulforhodamine B assay relative to control; conditions: read-out: Activity
UACC-257 = assay: Growth inhibition of human UACC-257 cells incubated for 48 hrs by sulforhodamine B assay; method in brief: as §2

CCc1ccccc1NC(=O)c1sc2nc3c(cc2c1N)C(=O)CCC3
growth at 0.01 µM (T47D [1]): 99%
growth at 1 µM (SF-539): 11%
growth at 0.01 µM (SK-MEL-28 [2]): 88%
TGI (NCI-H322M): > 100 µM
CC50 (NCI-H322M): > 100 µM
growth at 0.1 µM (SF-268): 93%
GI50 (SN12C): 0.676 µM
TGI (SN12C): > 100 µM
CC50 (SN12C): > 100 µM
GI50 (DU-145 [3]): 0.499 µM
TGI (DU-145 [3]): > 100 µM
CC50 (DU-145 [3]): > 100 µM
GI50 (OVCAR-8 [4]): 2.52 µM
TGI (OVCAR-8 [4]): > 100 µM
CC50 (OVCAR-8 [4]): > 100 µM
GI50 (IGROV-1 [5]): 13.7 µM
LC50 (IGROV-1 [5]): > 100 µM
TGI (IGROV-1 [5]): > 100 µM
growth at 1 µM (Malme-3M [6]): 50%
growth at 1 µM (BT-549): 50%
growth at 1 µM (NCI/ADR-RES): 21%
growth at 0.1 µM (Malme-3M [7]): 84%
growth at 100 µM (HT-29): -7%
GI50 (NCI-H226): 20.1 µM
TGI (NCI-H226): > 100 µM
CC50 (NCI-H226): > 100 µM
growth at 0.1 µM (HOP-92): 69%
growth at 0.1 µM (MDA-MB-435 [8]): 29%
growth at 0.01 µM (DU-145 [9]): 105%
GI50 (RPMI-8226): 0.853 µM
LC50 (RPMI-8226): > 100 µM
TGI (RPMI-8226): ≥ 100 µM
growth at 0.01 µM (SF-295): 86%
growth at 100 µM (T47D [10]): -5%
GI50 (MDA-MB-468): 0.209 µM
TGI (MDA-MB-468): 44.7 µM
CC50 (MDA-MB-468): > 100 µM
growth at 100 µM (MDA-MB-231 [11]): 4%
growth at 1 µM (MOLT-4): 66%
growth at 0.01 µM (OVCAR-8 [12]): 98%
growth at 1 µM (T47D [13]): 20%
growth at 1 µM (LOX IMVI): 39%
growth at 100 µM (SK-MEL-28 [14]): 11%
growth at 0.01 µM (MDA-MB-231 [15]): 97%
growth at 0.1 µM (CCRF-CEM): 89%
growth at 100 µM (IGROV-1 [16]): 7%
GI50 (SK-OV-3): 0.537 µM
TGI (SK-OV-3): 75.7 µM
CC50 (SK-OV-3): > 100 µM
growth at 0.01 µM (MDA-MB-435 [17]): 92%
GI50 (UACC-257): 19.9 µM
LC50 (concentration killing 50% of cells) (UACC-257): > 100 µM
TGI (UACC-257): > 100 µM

Cc1ccc(NC(=O)c2sc3nc4c(cc3c2N)C(=O)CCC4)cc1C
growth at 0.01 µM (T47D [1]): 98%
growth at 1 µM (SF-539): 21%
growth at 0.01 µM (SK-MEL-28 [2]): 99%
GI50 (NCI-H322M): 0.975 µM
TGI (NCI-H322M): > 100 µM
CC50 (NCI-H322M): > 100 µM
growth at 0.1 µM (SF-268): 94%
GI50 (SN12C): 0.675 µM
TGI (SN12C): > 100 µM
CC50 (SN12C): > 100 µM
GI50 (DU-145 [3]): 0.602 µM
TGI (DU-145 [3]): > 100 µM
CC50 (DU-145 [3]): > 100 µM
GI50 (OVCAR-8 [4]): 3.06 µM
TGI (OVCAR-8 [4]): > 100 µM
CC50 (OVCAR-8 [4]): > 100 µM
GI50 (IGROV-1 [5]): 1.09 µM
LC50 (IGROV-1 [5]): > 100 µM
TGI (IGROV-1 [5]): > 100 µM
growth at 1 µM (Malme-3M [6]): 24%
growth at 1 µM (BT-549): 49%
growth at 1 µM (NCI/ADR-RES): 39%
growth at 0.1 µM (Malme-3M [7]): 86%
growth at 100 µM (HT-29): -23%
GI50 (NCI-H226): 22.4 µM
TGI (NCI-H226): > 100 µM
CC50 (NCI-H226): > 100 µM
growth at 0.1 µM (HOP-92): 72%
growth at 0.1 µM (MDA-MB-435 [8]): 60%
growth at 0.01 µM (DU-145 [9]): 104%
GI50 (RPMI-8226): 1.43 µM
LC50 (RPMI-8226): > 100 µM
growth at 0.01 µM (SF-295): 91%
growth at 100 µM (T47D [10]): -13%
GI50 (MDA-MB-468): 0.229 µM
CC50 (MDA-MB-468): > 100 µM
growth at 100 µM (MDA-MB-231 [11]): 24%
growth at 1 µM (MOLT-4): 82%
growth at 0.01 µM (OVCAR-8 [12]): 97%
growth at 1 µM (T47D [13]): 23%
growth at 1 µM (LOX IMVI): 42%
growth at 100 µM (SK-MEL-28 [14]): 25%
growth at 0.01 µM (MDA-MB-231 [15]): 98%
growth at 0.1 µM (CCRF-CEM): 97%
growth at 100 µM (IGROV-1 [16]): 10%
GI50 (SK-OV-3): 0.534 µM
TGI (SK-OV-3): > 100 µM
CC50 (SK-OV-3): > 100 µM
growth at 0.01 µM (MDA-MB-435 [17]): 95%
LC50 (concentration killing 50% of cells) (UACC-257): > 100 µM
TGI (UACC-257): > 100 µM
